Results gathered from unrelated publications.
Target: High affinity nerve growth factor receptor (NTRK1, Homo sapiens, UniProt P04629)

| Structure (SMILES) | assay | setting | remaining binding [%] |
| --- | --- | --- | --- |
| CCS(=O)(=O)c1cc2cc(C[C@@](O)(CC(C)(C)c3ccc(F)cc3C(N)=O)C(F)(F)F)[nH]c2cn1 | cell-free assay, competition with immobilised ligand | 1 µM | 74 |
| C[C@H]1CCN(c2nccc(-c3cnn4ncccc34)n2)C1 | binding | 1 µM | 68 |
| O=S(=O)(NC1CCC(c2cc(F)ccc2F)(S(=O)(=O)c2ccc(Cl)cc2)CC1)C(F)(F)F (stereo not drawn) | cell-free assay, competition with immobilised ligand | 1 µM | 76 |
| C=CC(=O)N1CCC(C(=O)NCC(=O)N2CCN(c3nc(-c4cnc(N)nc4C(F)F)nc(N4CCOCC4)n3)CC2)CC1 | binding, competition with immobilised ligand | 1 µM | 81 |
| CN(C(=O)c1ccccc1)c1cc(N(C)c2ccc3c(c2)CCc2ccc(C(=O)NCCN4CCOCC4)cc2C3=O)ccc1F | cell-free assay, competition with immobilised ligand | 1 µM | 79 |
| O=C(NCCCN1CCOCC1)c1ccc(Nc2nccc(-c3cc4ccccc4s3)n2)cc1 | binding, competition with immobilised ligand | 1 µM | 19 |
| O=C(NCC1CCOCC1)c1n[nH]cc1NC(=O)c1c(F)cccc1F | binding, competition with immobilised ligand | 1 µM | 100 |
| Cc1cc(-n2nc(Cc3cc(F)cc(C(F)(F)F)c3)nc2C)ccc1C(N)=O | cell-free assay, competition with immobilised ligand | 1 µM | 97 |
| COc1ccnn2ncc(-c3ccnc(N(C)C)n3)c12 | binding | 1 µM | 79 |
| Nc1c(C(=O)NCc2ccc(C(=O)NCCCC3CCCCC3)cc2)cnn1-c1ccccc1 | cell-free assay, competition with immobilised ligand | 0.1 µM | 100 |
| F[C@@H]1CCN(c2nccc(-c3cnn4ncccc34)n2)C1 | binding | 1 µM | 86 |
| COc1cnc(Nc2cccc(S(N)(=O)=O)c2)nc1N1CCN(c2ccccc2)CC1 | binding, competition with immobilised ligand | 1 µM | 58 |
| N[C@H]1CCN(c2nccc(-c3cnn4ncccc34)n2)C1 | binding | 1 µM | 85 |
| COc1ncc2cc3ccccc3nc2c1C#N | cell-free assay, competition with immobilised ligand | 5 µM | 100 |
| FC(F)(F)Oc1cccc(-c2cnc3ccc(-c4ccncc4)nn23)c1 | cell-free assay, competition with immobilised ligand | 5 µM | 1.9 |
| c1cnn2ncc(-c3ccnc(N4CCC45COC5)n3)c2c1 | binding | 1 µM | 53 |
| O=C(NCCCN1CCOCC1)c1ccc(Nc2ncc(Cl)c(-c3ccc(Cl)s3)n2)cc1 | binding, competition with immobilised ligand | 1 µM | 17 |
| Cn1cc(Cl)c2c(Oc3c(F)cc(Nc4cc(Cl)nc(N)n4)cc3F)ccnc21 | cell-free assay, competition with immobilised ligand | 0.1 µM | 74 |
| CN1CCN(c2ccc(Nc3nccc(-c4cccc([N+](=O)[O-])c4)n3)cc2C(F)(F)F)CC1 | binding | 10 µM | 13 |
| CC1CCCN1c1nccc(-c2cnn3ncccc23)n1 (stereo not drawn) | binding | 1 µM | 87 |
| Cc1cc(Nc2nccc(C)n2)cc(-c2cnc([C@@]3(O)CC[C@H](C(=O)O)C(C)(C)C3)s2)c1 | binding, competition with immobilised ligand | 1 µM | 30.2 |
| CC(C)(C)c1ccc(-c2nc(CBr)nn2-c2cccc(O)c2)cc1 | cell-free assay, competition with immobilised ligand | 10 µM | 71 |
| CN(C)c1nccc(-c2cnn3ncccc23)n1 | binding | 1 µM | 68 |
| O=C(c1ccc(Nc2ncc(Cl)c(-c3ccc(Cl)s3)n2)cc1)N1CCC(N2CCCC2)CC1 | binding, competition with immobilised ligand | 1 µM | 1.3 |
